In ChEMBL document CHEMBL3588823, “Design, synthesis and biological evaluation of novel 5-oxo-2-thioxoimidazolidine derivatives as potent androgen receptor antagonists” (Eur J Med Chem, 2015):

How the values were obtained:
[1] = system: LNCaP; test: Antiproliferative activity against human LNCAP cells after 3 days; type: functional, cell-based
Summary of the method: (§1)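 LNCaP cells seeded at 10,000 per well in RPMI 1640 with 10% charcoal-stripped serum and 1% AAS, then held 3 days at 37 °C. Medium was then replaced with serial compound dilutions, either without DHT (agonism mode) or with DHT (antagonism mode).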

[2] = target: T1, Androgen receptor (Homo sapiens, UniProt P10275); test: Partial agonist activity at androgen receptor (unknown origin); summary of the method: as §1
T1 sequence (P10275 whole entry): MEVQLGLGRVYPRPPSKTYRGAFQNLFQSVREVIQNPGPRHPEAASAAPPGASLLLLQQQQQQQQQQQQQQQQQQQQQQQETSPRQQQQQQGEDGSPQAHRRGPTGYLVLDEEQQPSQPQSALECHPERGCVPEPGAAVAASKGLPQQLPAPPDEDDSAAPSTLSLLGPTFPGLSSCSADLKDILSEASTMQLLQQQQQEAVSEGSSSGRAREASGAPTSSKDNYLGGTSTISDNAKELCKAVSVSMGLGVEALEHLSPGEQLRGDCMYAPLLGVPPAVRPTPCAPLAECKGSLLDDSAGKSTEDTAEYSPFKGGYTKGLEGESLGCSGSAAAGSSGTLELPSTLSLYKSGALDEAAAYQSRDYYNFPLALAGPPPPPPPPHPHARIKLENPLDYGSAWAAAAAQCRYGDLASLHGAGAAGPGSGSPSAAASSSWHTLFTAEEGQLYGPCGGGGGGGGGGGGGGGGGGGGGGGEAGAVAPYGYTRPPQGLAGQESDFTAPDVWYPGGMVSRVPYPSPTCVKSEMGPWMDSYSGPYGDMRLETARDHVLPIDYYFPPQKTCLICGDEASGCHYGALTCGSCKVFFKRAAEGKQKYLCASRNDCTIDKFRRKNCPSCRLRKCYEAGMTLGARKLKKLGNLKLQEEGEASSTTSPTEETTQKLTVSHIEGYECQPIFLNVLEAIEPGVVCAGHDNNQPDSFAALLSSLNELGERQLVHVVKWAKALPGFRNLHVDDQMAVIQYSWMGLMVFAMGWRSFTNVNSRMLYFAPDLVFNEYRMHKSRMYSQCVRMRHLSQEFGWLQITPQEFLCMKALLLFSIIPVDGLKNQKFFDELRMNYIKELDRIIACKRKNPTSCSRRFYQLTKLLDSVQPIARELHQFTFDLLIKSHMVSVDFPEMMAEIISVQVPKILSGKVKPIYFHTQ

[3] = target: T1, Androgen receptor; test: Antagonist activity at androgen receptor (unknown origin)
[4] = system: Rattus norvegicus; test: (§2) Half life in rat at 5 mg/kg, po; type: ADME, organism-based; settings: in vivo
Summary of the method: (§3)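 Rats (n = 3) were given a single 5 mg/kg oral dose in 0.5% HPMC. Blood was taken into EDTA tubes at 15 and 30 min and 1, 2, 4, 8 and 24 h. Plasma was obtained by centrifugation and proteins were precipitated with acetonitrile. Bioavailability was calculated against a 1 mg/kg iv dose.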

[5] = system: Rattus norvegicus; test: (§4) Half life in rat at 1 mg/kg, iv; type: ADME, organism-based; settings: in vivo
Summary of the method: (§5)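 Rats (n = 3) were given a single 1 mg/kg iv dose in 20% hydroxypropyl-β-cyclodextrin. Blood was taken into EDTA tubes at 5, 15 and 30 min and 1, 2, 4, 8 and 24 h. Plasma was obtained by centrifugation and proteins were precipitated with acetonitrile before analysis.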

[6] = system: Rattus norvegicus; test: (§6) Tmax in rat at 5 mg/kg, po; type: ADME, organism-based; settings: in vivo; summary of the method: as §3
[7] = Tmax in rat at 1 mg/kg, iv; type: ADME, organism-based; settings: in vivo; summary of the method: as §5
[8] = system: Rattus norvegicus; test: (§7) Cmax in rat at 5 mg/kg, po; type: ADME, organism-based; design: dose 5 mg/kg, route oral; settings: in vivo; summary of the method: as §3
[9] = system: Rattus norvegicus; test: (§8) Cmax in rat at 1 mg/kg, iv; type: ADME, organism-based; design: dose 1 mg/kg, route intravenous; settings: in vivo; summary of the method: as §5
[10] = AUC (0 to time) in rat at 5 mg/kg, po; type: ADME, organism-based; settings: in vivo
Summary of the method: (§9)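 Rats (n = 3) received a single 5 mg/kg oral dose in 0.5% HPMC. EDTA blood samples were taken at 15 and 30 min and at 1, 2, 4, 8 and 24 h. Plasma was obtained by centrifugation, mixed with acetonitrile:H2O (1:1 v/v) and precipitated with acetonitrile.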

[11] = AUC (0 to time) in rat at 1 mg/kg, iv; type: ADME, organism-based; settings: in vivo
Summary of the method: (§10)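 Rats (n = 3) given a single 1 mg/kg iv dose in 20% HP-b-CD. Blood was drawn into EDTA tubes at 5, 15 and 30 min and at 1, 2, 4, 8 and 24 h. Plasma was separated by centrifugation, mixed with acetonitrile:H2O (1:1 v/v) and protein-precipitated with acetonitrile.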

[12] = system: Rattus norvegicus; test: (§11) AUC (0 to infinity) in rat at 5 mg/kg, po; type: ADME, organism-based; design: dose 5 mg/kg, route oral, time infinity; settings: in vivo; summary of the method: as §9
[13] = AUC (0 to infinity) in rat at 1 mg/kg, iv; type: ADME, organism-based; design: dose 1 mg/kg, route intravenous, time infinity; settings: in vivo; summary of the method: as §10
[14] = Volume of distribution in rat at 1 mg/kg, iv; type: ADME, organism-based; settings: in vivo; summary of the method: as §5
[15] = (§12) Clearance in rat at 1 mg/kg, iv; type: ADME, organism-based; settings: in vivo; summary of the method: as §5
[16] = MRT (last) in rat at 5 mg/kg, po; type: ADME, organism-based; settings: in vivo; summary of the method: as §3
[17] = MRT (last) in rat at 1 mg/kg, iv; type: ADME, organism-based; settings: in vivo; summary of the method: as §5
[18] = MRT (INF) in rat at 5 mg/kg, po; type: ADME, organism-based; settings: in vivo; summary of the method: as §3
[19] = system: Rattus norvegicus; test: (§13) MRT (INF) in rat at 1 mg/kg, iv; type: ADME, organism-based; settings: in vivo; summary of the method: as §5
[20] = Oral bioavailability in rat at 5 mg/kg; type: ADME, organism-based; settings: in vivo; summary of the method: as §3
[21] = as §2; type: ADME, organism-based; settings: in vivo; summary of the method: as §3
[22] = as §4; type: ADME, organism-based; settings: in vivo; summary of the method: as §5
[23] = as §6; type: ADME, organism-based; settings: in vivo; summary of the method: as §3
[24] = as §7; type: ADME, organism-based; design: dose 5 mg/kg, route oral; settings: in vivo; summary of the method: as §3
[25] = as §8; type: ADME, organism-based; design: dose 1 mg/kg, route intravenous; settings: in vivo; summary of the method: as §5
[26] = as §11; type: ADME, organism-based; design: dose 5 mg/kg, route oral, time infinity; settings: in vivo; summary of the method: as §9
[27] = system: Rattus norvegicus; test: Volume of distribution in rat at 5 mg/kg, po; type: ADME, organism-based; settings: in vivo; summary of the method: as §3
[28] = Clearance in rat at 5 mg/kg, po; type: ADME, organism-based; settings: in vivo; summary of the method: as §3
[29] = system: Rattus norvegicus; test: as §12; type: ADME, organism-based; settings: in vivo; summary of the method: as §5
[30] = system: Rattus norvegicus; test: Volume of distribution at steady state in rat at 5 mg/kg, po; type: ADME, organism-based; settings: in vivo; summary of the method: as §3
[31] = system: Rattus norvegicus; test: Volume of distribution at steady state in rat at 1 mg/kg, iv; type: ADME, organism-based; settings: in vivo; summary of the method: as §5
[32] = as §13; type: ADME, organism-based; settings: in vivo; summary of the method: as §5
[33] = Homo sapiens, LNCaP, 72 h, read-out: IC50

CNC(=O)c1ccc(N2C(=S)N(c3ccc(C#N)c(C(F)(F)F)c3)C(=O)[C@@H]2C)cc1F
IC50 [1, 33]: 398 nM
Ki [2]: 95.3 nM

CNC(=O)c1ccc(N2C(=S)N(c3ccc(C#N)c(C(F)(F)F)c3)C(=O)[C@@]2(C)COC)cc1F
IC50 [1, 33]: 185 nM
Ki [3]: 40.6 nM

CNC(=O)c1ccc(N2C(=S)N(c3ccc(C#N)c(C(F)(F)F)c3)C(=O)[C@]2(C)COC)cc1F
IC50 [1, 33]: 3170 nM
Ki [3]: 798 nM

CNC(=O)c1ccc(N2C(=S)N(c3ccc(C#N)c(C(F)(F)F)c3)C(=O)C2(C)CO)cc1F (stereo not given)
IC50 [1, 33]: 212 nM
Ki [2]: 43.3 nM

CNC(=O)c1ccc(N2C(=S)N(c3ccc(C#N)c(C(F)(F)F)c3)C(=O)C2(COC)COC)cc1F
IC50 [1, 33]: 3370 nM
Ki [3]: 585 nM

CNC(=O)c1ccc(N2CCC(=O)N(c3ccc(C#N)c(C(F)(F)F)c3)C2=S)cc1F
IC50 [1, 33]: 3010 nM
Ki [3]: 576 nM

CNC(=O)c1ccc(NC(=S)Nc2ccc(C#N)c(C(F)(F)F)c2)cc1F
IC50 [1, 33]: > 10000 nM

CNC(=O)c1ccc(N2C(=S)N(c3ccc(C#N)c(C(F)(F)F)c3)C(=O)[C@]23CCOC3)cc1F
IC50 [1, 33]: 79.2 nM
Ki [3]: 18.4 nM
t1/2 [4]: 5.2 h
t1/2 [5]: 4.1 h
Tmax [6]: 2 h
Tmax [7]: 4.98 min
Cmax [8]: 1062 ng/mL
Cmax [9]: 531 ng/mL
AUC [10]: 13000 ng·h/mL
AUC [11]: 2570 ng·h/mL
AUC [12]: 13105 ng·h/mL
AUC(0-inf) [13]: 2620 ng·h/mL
Vd [14]: 2.3 L/kg
clearance [15]: 6.67 mL/min/kg
MRT last [16]: 6.9 h
MRT last [17]: 4.8 h
MRT inf [18]: 7.2 h
MRT [19]: 5.3 h
bioavailability [20]: 100%

CNC(=O)c1ccc(N2C(=S)N(c3ccc(C#N)c(C(F)(F)F)c3)C(=O)[C@@]23CCOC3)cc1F
IC50 [1, 33]: 2000 nM
Ki [3]: 215 nM

COC(=O)c1ccc(N2C(=S)N(c3ccc(C#N)c(C(F)(F)F)c3)C(=O)[C@]23CCOC3)cc1F
IC50 [1, 33]: 59 nM
Ki [3]: 11.9 nM
half-life [21]: 4.3 h
half-life [22]: 17.1 h
Tmax [23]: 1.67 h
Tmax [7]: 4.98 min
Cmax [24]: 104 ng/mL
Cmax [25]: 518 ng/mL
AUC [10]: 570 ng·h/mL
AUC [11]: 599 ng·h/mL
AUC(0-inf) [26]: 576 ng·h/mL
AUC(0-inf) [13]: 712 ng·h/mL
Vd [27]: 53 L/kg
Vd [14]: 46 L/kg
CL/F [28]: 147 mL/min/kg
CL [29]: 28.3 mL/min/kg
MRT last [16]: 4.6 h
MRT last [17]: 4.3 h
MRT inf [18]: 5 h
MRT [19]: 12.8 h
Vdss [30]: 2 L/kg
Vdss [31]: 1.6 L/kg
bioavailability [20]: 19%

N#Cc1ccc(N2C(=O)[C@]3(CCOC3)N(c3ccc(C(=O)O)c(F)c3)C2=S)cc1C(F)(F)F
IC50 ([1]; lncap): Not Active
Ki [3]: Not Active
half-life [21]: 4 h
half-life [22]: 3.3 h
Tmax [23]: 0.42 h
Tmax [7]: 4.98 min
Cmax [24]: 231 ng/mL
Cmax [25]: 1180 ng/mL
AUC [10]: 716 ng·h/mL
AUC [11]: 497 ng·h/mL
AUC(0-inf) [26]: 743 ng·h/mL
AUC(0-inf) [13]: 509 ng·h/mL
Vd [27]: 38.4 L/kg
Vd [14]: 8 L/kg
CL/F [28]: 117 mL/min/kg
clearance [15]: 33.3 mL/min/kg
MRT last [16]: 3.5 h
MRT last [17]: 0.5 h
MRT inf [18]: 4.2 h
MRT inf [32]: 0.8 h
bioavailability [20]: 29%

CNC(=O)c1ccc(N2C(=S)N(c3ccc(C#N)c(C(F)(F)F)c3)C(=O)C23CN(C(c2ccccc2)c2ccccc2)C3)cc1F
IC50 ([1]; lncap): Not Active
Ki [3]: Not Active
